In paper PMC3000613 (Biochemistry, 2010):

What was measured:
[1] = tested on: MBP-sAnk1_29–155 / GST-Obsc6231–6260; format: binding, rat; conditions: for molar excess of peptide over sAnk1 needed to inhibit binding by 50%: binding of GST-Obsc6231–6260 construct to sAnk1, 1 µM MBP-sAnk1, SPR
Method in brief: (§1)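 Each GST-obscurin fusion was expressed in BL21* pLysS cells (1 mM IPTG, 4 h), affinity-purified, and captured by anti-GST on a CM5 SPR chip. 1 µM MBP-sAnk1 was pre-mixed with synthetic 6316–6345 or 6231–6260 oligopeptide at varying relative molar amounts, then flowed over the chip. Inhibition constant = reciprocal of the peptide:sAnk1 concentration ratio blocking maximal binding by 50%.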

MBP-sAnk1_29–155 [2] = test: SPR direct binding of GST-obscurin constructs to MBP-sAnk1; design: species or system rat; conditions: GST fusion constructs vs MBP-sAnk1_29–155
Method in brief: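 GST-obscurin constructs, expressed in BL21* pLysS cells (1 mM IPTG, 4 h) and affinity-purified, were captured by anti-GST on a CM5 chip. MBP-sAnk1 was applied over a wide concentration range. Signal from a GST-only chip and a buffer blank was subtracted. Kinetic rate constants and KD came from 1:1 binding model fits.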

[3] = tested on: MBP-sAnk1_29–155 / GST-Obsc6316–6345; design: species or system rat; conditions: binding to GST-Obsc6316–6345
Method in brief: as §1

MBP-sAnk1_29–155 [4] = test: SPR competition, oligopeptide inhibition of MBP-sAnk1 binding; design: species or system rat; conditions: binding of MBP-sAnk1_29–155 to either GST-Obsc6316–6345 or GST-Obsc6231–6260

Substance	molar excess of peptide over sAnk1 needed to inhibit binding by 50% [1]	binding to sAnk1 by SPR (in words) (MBP-sAnk1_29–155 [2])	Ratio of inhibition constants, 6316–6345 to 6231–6260 oligopeptide ([1]; binding to GST-Obsc6231–6260)	Ratio of inhibition constants, 6316–6345 to 6231–6260 oligopeptide [3]	relative inhibition of binding vs 6231–6260 oligopeptide (MBP-sAnk1_29–155 [4])
Obsc6231–6260 oligopeptide: synthetic oligopeptide containing obscurin residues 6231–6260	~ 6 fold molar excess	–	–	–	–
Obsc6316–6345 oligopeptide: synthetic oligopeptide containing obscurin residues 6316–6345 (GAAWPGAGTGELLWDVHSHVVRETTQRTYT; UniProt Q5VST9 6316-6345, looked up, fragment)	~ 2 fold molar excess	no significant difference in binding between Obsc6316–6436 and Obsc6316–6345	3.29	3.00	~ 3 fold
